Experiments:
[1] = molecular target: T1, Serine/threonine-protein kinase B-raf (Homo sapiens, UniProt P15056, V600E); experiment: Inhibition of B-Raf V600E mutant-mediated ERK phosphorylation in human A375 cells after 3 hrs by immunoblotting method; type: cell-based, A-375; settings: in the assay text read “whole cell ELISA” for “immunoblotting method”
In short: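 A375 (B-Raf V600E) cells are seeded overnight, then exposed to inhibitors for 3 h at 37 °C. Cells are fixed, permeabilized and blocked overnight. They are probed 1 h with anti-phospho-ERK antibody, then with HRP-linked reagent. The TMB substrate is read as optical density at 650 nm.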

[2] = molecular target: T1, Serine/threonine-protein kinase B-raf; experiment: Inhibition of human B-Raf V600E mutant after 3 hrs
In short: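 Radiometric assay using 20 nM B-Raf V600E. It measures phosphorylation of a biotinylated surrogate peptide by ³³P-ATP in 50 mM HEPES pH 7.5 with 10 mM DTT and 50 mM MnCl₂ at 30 °C for 3 h. The reaction is stopped with 100 mM EDTA, captured 2 h on a streptavidin FlashPlate and scintillation-counted.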

[3] = molecular target: RAC-beta serine/threonine-protein kinase (Homo sapiens, UniProt P31751); experiment: Inhibition of AKT2
[4] = molecular target: Fibroblast growth factor receptor 1 (Homo sapiens, UniProt P11362); experiment: Inhibition of FGFR1
[5] = molecular target: Mast/stem cell growth factor receptor Kit (Homo sapiens, UniProt P10721); experiment: Inhibition of KIT2
[6] = molecular target: T2, Receptor-type tyrosine-protein kinase FLT3 (Homo sapiens, UniProt P36888); experiment: Inhibition of FLT3
T2 sequence (P36888 whole entry): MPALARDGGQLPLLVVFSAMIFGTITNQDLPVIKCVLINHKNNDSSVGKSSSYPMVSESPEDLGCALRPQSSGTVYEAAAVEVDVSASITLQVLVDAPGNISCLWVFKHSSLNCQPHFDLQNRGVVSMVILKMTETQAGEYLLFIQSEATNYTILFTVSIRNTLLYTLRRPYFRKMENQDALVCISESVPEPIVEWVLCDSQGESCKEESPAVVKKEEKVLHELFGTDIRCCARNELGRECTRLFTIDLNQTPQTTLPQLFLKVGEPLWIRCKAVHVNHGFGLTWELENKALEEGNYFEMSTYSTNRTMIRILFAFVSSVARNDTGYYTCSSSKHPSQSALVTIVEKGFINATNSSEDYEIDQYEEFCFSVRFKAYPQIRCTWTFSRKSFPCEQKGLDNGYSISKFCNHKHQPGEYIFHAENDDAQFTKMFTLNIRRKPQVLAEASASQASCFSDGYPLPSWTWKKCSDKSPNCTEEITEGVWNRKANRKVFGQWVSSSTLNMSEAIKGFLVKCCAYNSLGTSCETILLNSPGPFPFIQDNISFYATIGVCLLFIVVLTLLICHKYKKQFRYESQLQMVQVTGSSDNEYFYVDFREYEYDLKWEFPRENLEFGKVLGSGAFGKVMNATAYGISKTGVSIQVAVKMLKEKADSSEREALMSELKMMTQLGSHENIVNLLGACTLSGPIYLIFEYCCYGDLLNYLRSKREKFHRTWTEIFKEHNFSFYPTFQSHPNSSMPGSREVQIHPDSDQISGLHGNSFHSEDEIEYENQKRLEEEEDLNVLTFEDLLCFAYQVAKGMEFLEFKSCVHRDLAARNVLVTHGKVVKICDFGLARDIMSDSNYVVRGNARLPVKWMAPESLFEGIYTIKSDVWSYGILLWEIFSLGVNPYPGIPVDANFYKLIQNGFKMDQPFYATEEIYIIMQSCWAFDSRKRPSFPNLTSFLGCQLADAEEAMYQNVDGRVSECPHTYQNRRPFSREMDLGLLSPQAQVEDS

[7] = molecular target: Vascular endothelial growth factor receptor 2 (Homo sapiens, UniProt P35968); experiment: Inhibition of KDR
[8] = molecular target: Macrophage colony-stimulating factor 1 receptor (Homo sapiens, UniProt P07333); experiment: Inhibition of CSF1R
Homo sapiens = species: Homo sapiens; experiment: Selectivity ratio of IC50 for wild type human B-Raf to IC50 for human B-Raf V600E mutant

Sequence of Macrophage colony-stimulating factor 1 receptor (P07333 whole entry): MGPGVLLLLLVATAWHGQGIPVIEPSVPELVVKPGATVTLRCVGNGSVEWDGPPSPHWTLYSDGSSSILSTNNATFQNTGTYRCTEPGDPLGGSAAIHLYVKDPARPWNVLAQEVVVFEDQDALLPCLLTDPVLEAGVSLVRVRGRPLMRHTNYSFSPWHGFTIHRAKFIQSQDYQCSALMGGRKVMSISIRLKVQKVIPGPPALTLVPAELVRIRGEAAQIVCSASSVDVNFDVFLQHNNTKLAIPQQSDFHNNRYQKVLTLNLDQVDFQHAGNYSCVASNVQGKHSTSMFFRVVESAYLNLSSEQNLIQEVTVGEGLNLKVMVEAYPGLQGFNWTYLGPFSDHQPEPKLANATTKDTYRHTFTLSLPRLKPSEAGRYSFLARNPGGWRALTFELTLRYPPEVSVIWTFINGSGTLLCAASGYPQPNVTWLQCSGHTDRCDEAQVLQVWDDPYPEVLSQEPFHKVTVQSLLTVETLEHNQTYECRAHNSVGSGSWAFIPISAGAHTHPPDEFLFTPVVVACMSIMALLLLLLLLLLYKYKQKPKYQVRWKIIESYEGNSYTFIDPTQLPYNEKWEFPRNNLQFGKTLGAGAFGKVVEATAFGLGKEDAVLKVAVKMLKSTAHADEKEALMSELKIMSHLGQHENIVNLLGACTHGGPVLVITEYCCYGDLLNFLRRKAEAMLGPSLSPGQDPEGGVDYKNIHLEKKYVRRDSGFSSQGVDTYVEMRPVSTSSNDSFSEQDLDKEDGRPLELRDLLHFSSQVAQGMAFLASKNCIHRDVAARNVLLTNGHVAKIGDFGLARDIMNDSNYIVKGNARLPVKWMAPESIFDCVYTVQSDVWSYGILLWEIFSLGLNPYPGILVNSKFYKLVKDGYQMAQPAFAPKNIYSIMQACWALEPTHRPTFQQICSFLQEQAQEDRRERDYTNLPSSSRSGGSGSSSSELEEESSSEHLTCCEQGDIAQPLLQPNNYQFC
Sequence of Mast/stem cell growth factor receptor Kit (P10721 whole entry): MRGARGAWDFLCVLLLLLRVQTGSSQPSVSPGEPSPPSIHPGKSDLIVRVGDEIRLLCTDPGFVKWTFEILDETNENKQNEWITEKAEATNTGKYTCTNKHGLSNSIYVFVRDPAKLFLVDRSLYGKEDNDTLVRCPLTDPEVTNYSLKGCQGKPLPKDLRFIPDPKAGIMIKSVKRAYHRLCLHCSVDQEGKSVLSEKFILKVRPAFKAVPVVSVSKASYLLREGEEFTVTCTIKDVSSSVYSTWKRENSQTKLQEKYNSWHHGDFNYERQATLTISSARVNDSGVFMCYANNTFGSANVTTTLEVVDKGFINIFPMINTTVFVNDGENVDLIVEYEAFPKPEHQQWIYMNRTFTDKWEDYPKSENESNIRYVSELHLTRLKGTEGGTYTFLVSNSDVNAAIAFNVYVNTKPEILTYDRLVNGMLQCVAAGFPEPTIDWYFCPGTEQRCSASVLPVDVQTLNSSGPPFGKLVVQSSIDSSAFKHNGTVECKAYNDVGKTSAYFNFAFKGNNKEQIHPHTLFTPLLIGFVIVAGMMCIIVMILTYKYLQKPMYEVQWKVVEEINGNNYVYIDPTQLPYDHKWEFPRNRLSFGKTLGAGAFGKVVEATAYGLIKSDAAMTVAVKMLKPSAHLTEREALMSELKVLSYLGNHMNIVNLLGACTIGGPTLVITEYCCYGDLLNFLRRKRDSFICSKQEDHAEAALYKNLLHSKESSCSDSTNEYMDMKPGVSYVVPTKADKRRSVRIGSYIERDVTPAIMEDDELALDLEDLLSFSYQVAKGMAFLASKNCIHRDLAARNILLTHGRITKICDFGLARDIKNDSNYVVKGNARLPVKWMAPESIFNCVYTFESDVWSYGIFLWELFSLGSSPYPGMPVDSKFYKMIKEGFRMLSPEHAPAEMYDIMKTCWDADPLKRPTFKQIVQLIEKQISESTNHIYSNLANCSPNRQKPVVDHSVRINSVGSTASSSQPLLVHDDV
T1 sequence (P15056 2-766 V600E limits assumed): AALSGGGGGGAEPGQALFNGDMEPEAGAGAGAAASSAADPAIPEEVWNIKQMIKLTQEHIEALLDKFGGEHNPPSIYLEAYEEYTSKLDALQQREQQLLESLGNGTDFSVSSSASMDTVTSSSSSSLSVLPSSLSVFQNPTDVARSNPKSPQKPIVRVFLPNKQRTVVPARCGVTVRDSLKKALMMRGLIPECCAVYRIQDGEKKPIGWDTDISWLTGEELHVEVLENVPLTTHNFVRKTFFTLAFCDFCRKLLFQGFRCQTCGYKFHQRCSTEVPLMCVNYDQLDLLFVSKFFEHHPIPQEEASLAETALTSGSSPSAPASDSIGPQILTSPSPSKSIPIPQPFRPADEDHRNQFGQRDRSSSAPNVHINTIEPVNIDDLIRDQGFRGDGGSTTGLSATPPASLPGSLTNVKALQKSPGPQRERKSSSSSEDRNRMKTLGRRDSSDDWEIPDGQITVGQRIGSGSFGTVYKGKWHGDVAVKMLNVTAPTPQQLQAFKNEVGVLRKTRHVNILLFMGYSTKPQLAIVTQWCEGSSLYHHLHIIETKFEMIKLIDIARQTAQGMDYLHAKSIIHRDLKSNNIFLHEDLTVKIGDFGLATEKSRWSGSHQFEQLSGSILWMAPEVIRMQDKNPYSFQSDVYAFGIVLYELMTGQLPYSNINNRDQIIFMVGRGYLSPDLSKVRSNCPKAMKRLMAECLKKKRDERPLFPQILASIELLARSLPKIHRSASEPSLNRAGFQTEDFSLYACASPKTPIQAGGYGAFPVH
Sequence of Fibroblast growth factor receptor 1 (P11362 whole entry): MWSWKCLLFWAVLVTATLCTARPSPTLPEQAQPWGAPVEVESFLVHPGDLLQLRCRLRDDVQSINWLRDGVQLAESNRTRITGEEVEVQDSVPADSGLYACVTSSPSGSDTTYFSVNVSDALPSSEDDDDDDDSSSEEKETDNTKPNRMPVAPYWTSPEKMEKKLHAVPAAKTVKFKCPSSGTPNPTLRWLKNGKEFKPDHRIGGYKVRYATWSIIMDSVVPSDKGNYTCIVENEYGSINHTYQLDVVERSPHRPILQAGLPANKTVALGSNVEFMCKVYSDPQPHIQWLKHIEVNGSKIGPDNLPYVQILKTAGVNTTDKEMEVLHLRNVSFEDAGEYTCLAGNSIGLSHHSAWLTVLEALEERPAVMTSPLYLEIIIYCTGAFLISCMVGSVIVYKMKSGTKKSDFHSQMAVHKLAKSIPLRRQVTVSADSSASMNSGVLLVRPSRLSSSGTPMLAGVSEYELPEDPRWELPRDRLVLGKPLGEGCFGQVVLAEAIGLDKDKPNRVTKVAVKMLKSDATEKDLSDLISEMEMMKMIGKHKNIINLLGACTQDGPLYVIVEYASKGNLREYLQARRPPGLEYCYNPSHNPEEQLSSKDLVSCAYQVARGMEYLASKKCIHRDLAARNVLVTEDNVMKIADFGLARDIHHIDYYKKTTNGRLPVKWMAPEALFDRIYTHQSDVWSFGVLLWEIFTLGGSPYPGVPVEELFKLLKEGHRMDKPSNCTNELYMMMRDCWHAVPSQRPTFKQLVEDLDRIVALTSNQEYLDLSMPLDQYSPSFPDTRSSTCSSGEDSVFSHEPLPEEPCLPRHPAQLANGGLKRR
Sequence of RAC-beta serine/threonine-protein kinase (P31751 whole entry): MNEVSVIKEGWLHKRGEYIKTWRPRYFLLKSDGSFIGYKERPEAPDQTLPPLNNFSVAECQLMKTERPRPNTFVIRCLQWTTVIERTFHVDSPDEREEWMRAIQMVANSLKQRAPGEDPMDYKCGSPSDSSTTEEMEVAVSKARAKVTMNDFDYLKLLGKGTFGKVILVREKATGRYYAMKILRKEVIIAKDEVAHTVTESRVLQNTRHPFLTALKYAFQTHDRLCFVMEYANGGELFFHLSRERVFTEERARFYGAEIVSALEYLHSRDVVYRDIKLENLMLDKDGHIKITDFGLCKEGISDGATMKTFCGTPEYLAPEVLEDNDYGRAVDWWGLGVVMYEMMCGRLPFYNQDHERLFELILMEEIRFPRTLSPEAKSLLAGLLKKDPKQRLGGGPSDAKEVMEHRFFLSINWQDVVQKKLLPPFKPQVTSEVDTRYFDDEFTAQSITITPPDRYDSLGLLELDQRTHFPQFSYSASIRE

Structure (SMILES) | IC50 [1] [nM] | IC50 [2] [nM] | further results
O=C(c1cc2c(s1)CCC2)N1N=C(c2cccnc2)CC1c1ccccc1O (stereo not given) | 920 | 6.9 | –
COc1ccc(-c2cc(C(=O)N3N=C(c4cccnc4)CC3c3ccccc3O)no2)cc1 (stereo not given) | 460 | 15.4 | –
O=C(CC1CC1)N1N=C(c2cccnc2)CC1c1ccccc1O (stereo not given) | 8000 | 83 | –
Cc1nc(-c2cnccn2)sc1C(=O)N1N=C(c2cccnc2)CC1c1ccccc1O (stereo not given) | 710 | 6.5 | –
O=C(c1cccc(-n2cccn2)c1)N1N=C(c2cccnc2)CC1c1ccccc1O (stereo not given) | 8700 | 42 | IC50 [3]: > 10 µM; IC50 [4]: > 10 µM; IC50 [5]: > 10 µM; IC50 [6]: > 10 µM; IC50 [7]: > 10 µM; IC50 [8]: > 10 µM
O=C(c1cc(-c2ccc3c(c2)OCCO3)n[nH]1)N1N=C(c2cccnc2)CC1c1ccccc1O (stereo not given) | 240 | 10.7 | –
COc1cccc(-c2cc(C(=O)N3N=C(c4cccnc4)CC3c3ccccc3O)no2)c1 (stereo not given) | 930 | 6.7 | –
O=C(c1cccs1)N1N=C(c2cccnc2)CC1c1ccccc1O (stereo not given) | 1500 | 24.2 | IC50 [3]: > 10 µM; IC50 [4]: > 10 µM; IC50 [5]: > 10 µM; IC50 [6]: > 10 µM; IC50 [7]: > 10 µM; Ratio IC50 (Homo sapiens): < 2; IC50 [8]: > 10 µM
O=C(c1ccc[nH]1)N1N=C(c2cccnc2)CC1c1ccccc1O (stereo not given) | 2000 | 22.6 | IC50 [3]: > 10 µM; IC50 [4]: > 10 µM; IC50 [5]: > 10 µM; IC50 [6]: > 10 µM; IC50 [7]: > 10 µM; IC50 [8]: > 10 µM
O=C(c1cccc(-n2cnnn2)c1)N1N=C(c2cccnc2)CC1c1ccccc1O (stereo not given) | > 10000 | 28 | –
O=C(c1cc(-c2cccs2)n[nH]1)N1N=C(c2cccnc2)CC1c1ccccc1O (stereo not given) | 410 | 10.3 | –
O=C(c1ccc(-c2cccnc2)s1)N1N=C(c2cccnc2)CC1c1ccccc1O (single isomer, unassigned; later eluting) | 280 | 15 | –
O=S(=O)(c1ccc(-c2cccnc2)s1)N1N=C(c2cccnc2)CC1c1ccccc1O (stereo not given) | > 10000 | 2000 | –
N#Cc1ccccc1S(=O)(=O)N1N=C(c2cccnc2)CC1c1ccccc1O (stereo not given) | – | 450 | –
O=C(c1cccc(C(F)(F)F)c1F)N1N=C(c2cccnc2)CC1c1ccccc1O (stereo not given) | – | > 10000 | –
O=C(c1ccc([N+](=O)[O-])o1)N1N=C(c2cccnc2)CC1c1ccccc1O (stereo not given) | – | 130 | –
O=C(c1ccccc1Oc1ccccc1)N1N=C(c2cccnc2)CC1c1ccccc1O (stereo not given) | – | > 10000 | –
O=C(c1cccc2c(F)cccc12)N1N=C(c2cccnc2)CC1c1ccccc1O (stereo not given) | – | > 10000 | –
O=C(c1cn2c(n1)sc1ccccc12)N1N=C(c2cccnc2)CC1c1ccccc1O (stereo not given) | 61 | 9.1 | –
O=C(c1cc(-c2ccco2)on1)N1N=C(c2cccnc2)CC1c1ccccc1O (stereo not given) | 970 | 5.6 | –
O=C(c1ccccc1-c1ccc(F)cc1)N1N=C(c2cccnc2)CC1c1ccccc1O (stereo not given) | – | > 10000 | –
O=C(c1ccc(Br)o1)N1N=C(c2cccnc2)CC1c1ccccc1O (stereo not given) | 1400 | 7.9 | IC50 [3]: > 10 µM; IC50 [4]: > 10 µM; IC50 [5]: > 10 µM; IC50 [6]: > 10 µM; IC50 [7]: > 10 µM; IC50 [8]: > 10 µM
O=C(c1cc(-c2ccccc2)no1)N1N=C(c2cccnc2)CC1c1ccccc1O (stereo not given) | 1100 | 8 | –

Reference: ChEMBL document CHEMBL1781905, “Discovery and optimization of N-acyl and N-aroylpyrazolines as B-Raf kinase inhibitors” (Bioorg Med Chem Lett, 2010)
